Broadly, the pIC50 is the negative decadic logarithm of the IC50, by convention in mol/L. One may read the inhibition as the relative decrease from the control value, in per cent.

The structures appear in SMILES notation. pIC50: −log10 of the molar value. Calls of active or inactive are those of the source. The calls are words filed in the database; no cut-off is given here.

Test [1] addresses T1, Glycogen synthase kinase-3 beta (Homo sapiens, UniProt P49841). Put plainly: Inhibition of recombinant human GSK-3beta using phosphorylated polypeptide as substrate incubated for 30 mins in presence of ATP by kinase-glo luminescence assay. A digest of the protocol:
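Buffer is 50 mM HEPES pH 7.5, 1 mM EDTA, 1 mM EGTA, 15 mM magnesium acetate. Runs 30 min at 30 °C; luminescence read 10 min after reagent. Inhibition is relative to no-inhibitor maximal activity.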
In general terms: Kinase-Glo reads ATP consumption through a luciferase reaction.
Target sequence in this assay (P49841 whole entry): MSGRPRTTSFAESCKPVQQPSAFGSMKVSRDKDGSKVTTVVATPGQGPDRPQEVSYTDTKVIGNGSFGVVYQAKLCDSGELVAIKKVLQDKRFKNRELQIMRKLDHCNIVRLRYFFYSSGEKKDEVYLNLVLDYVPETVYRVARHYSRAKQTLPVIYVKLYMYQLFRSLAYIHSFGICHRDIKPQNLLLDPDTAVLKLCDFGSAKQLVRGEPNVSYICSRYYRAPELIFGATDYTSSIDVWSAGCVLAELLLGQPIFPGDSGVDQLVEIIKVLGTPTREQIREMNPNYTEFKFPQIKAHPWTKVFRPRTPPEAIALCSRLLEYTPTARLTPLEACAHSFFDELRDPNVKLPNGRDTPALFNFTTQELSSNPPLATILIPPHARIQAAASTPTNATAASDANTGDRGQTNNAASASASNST

The target of test [2] is T1, Glycogen synthase kinase-3 beta. Put plainly: Inhibition of recombinant human GSK-3beta at 50 uM using phosphorylated polypeptide as substrate incubated for 30 mins in presence of ATP by kinase-glo luminescence assay relative to control. A digest of the protocol: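 Kinase-Glo luminescence: 20 ng enzyme with test compound (DMSO ≤1% final), 25 μM substrate, 1 μM ATP. Buffer is 50 mM HEPES pH 7.5, 1 mM EDTA, 1 mM EGTA, 15 mM magnesium acetate. Runs 30 min at 30 °C; luminescence read 10 min after reagent. Inhibition is relative to no-inhibitor maximal activity.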
Target sequence in this assay (P49841 whole entry, looked up): as the sequence (P49841 whole entry) above

Test [3] has as its system SH-SY5Y. Put plainly: Neuroprotective activity against OA-induced neuronal injury in human SH-SY5Y cells assessed as reduction in cell death at 0.1 to 10 uM pre-incubated for 1 hrs followed by OA addition measured after 24 hrs by MTT assay. The class given is functional, cell-based. As to conditions: dose 0.1-10 µM. A digest of the protocol:
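SH-SY5Y cells (DMEM, 10% FBS, 1% pen/strep, 37 °C, 5% CO2) seeded at 60,000/well and grown 48 h. Compound (0.1, 0.5, 1, 5, 10 μM) added 1 h before okadaic acid at 30 nM, then 24 h. Viability by MTT (0.5 mg/mL, ≥4 h), formazan in DMSO, A595, as % control. Mean ± SEM, three independent experiments.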

Test [4] can be described thus: Inhibition of Ustilago maydis GSK-3beta using Ser/Thr 6 peptide as substrate preincubated for 60 mins followed by ATP and substrate addition and measured after 45 mins by Z'lyte assay. Details: species or system Mycosarcoma maydis.

In the case of `Cc1cc2nc(CO[C@H]3CN(Cc4cccnc4)C[C@H]3F)[nH]c2cc1C`, the pIC50 in test [1] was below 4.30. The inhibition in test [2] was found to be 5%.
On the same counts, the results for `CS(=O)(=O)c1ccc(CN2C[C@@H](F)[C@@H](OCc3nc4cc(C(F)(F)F)ccc4[nH]3)C2)cc1` are below 4.30 and 19%.
Taken in the same sequence, the figures for `CSc1cccc(NC(=O)NC2C[C@@H]3CCCN2CC3CN(C)c2ccccc2)c1` (some centres undefined) were below 4.30 and 1%.
As to `CCNC(=O)N[C@H]1CO[C@H]2[C@@H]1OC[C@@H]2Nc1nccc(-c2ccc(OC)cc2)n1`, in test [1], the pIC50 was 6.93. In addition, in test [3], the outcome was Active.
`COC(=O)c1ccc2c(c1)nc1n2[C@@H](CNC(=O)Nc2ccccc2)COC1`: the pIC50 in test [1] was below 4.30. In addition, the inhibition in test [2] is 1%.
Take `CNC(=O)c1cc(Oc2ccc(NC(=O)Nc3cc(C(F)(F)F)c(Cl)cc3OCCCC(=O)O)cc2)ccn1`: the negative-log IC50 (pIC50) in test [4] is 7.24.
Same read-out and setting: under `CC(C)(C)c1cc(NC(=O)Nc2ccc(Cl)cc2)n(-c2cccc(N)c2)n1` stands 5.11; under `CC(C)(C)c1cc(NC(=O)Nc2ccc(OCCN3CCOCC3)c3ccccc23)n(-c2cccc(N)c2)n1`, 5.96.
As for `O=C(Nc1cccc(C(F)(F)F)c1)N[C@H]1CO[C@H]2[C@@H]1OC[C@@H]2OC(=O)Nc1ccc(Oc2ccccc2)cc1`, the pIC50 in test [1] is below 4.30. Further, the inhibition in test [2] stood at 42%.
Compound `Cc1ccc(-n2nc(C(C)(C)C)cc2NC(=O)Nc2ccc(OCCN3CCOCC3)cc2)cc1` had a pIC50 in test [4] of 4.99.
In the case of `O=C(Nc1cccc(C(F)(F)F)c1)N[C@H]1CO[C@H]2[C@@H]1OC[C@@H]2Nc1nccc(-c2cccs2)n1`, the negative logarithm of the IC50 (pIC50) in test [1] is 5.39.
As for `Cc1nn(-c2ccccc2[N+](=O)[O-])c(C)c1[C@@H]1C=C[C@@H](NC(=O)Nc2cccc(C#N)c2)C1`, the negative logarithm of the IC50 (pIC50) in test [1] was below 4.30. The inhibition in test [2] worked out at 26%.
Consider `N#Cc1ccc(CN2C[C@@H](F)[C@@H](OCc3nc4cc(C(F)(F)F)ccc4[nH]3)C2)cc1`, for which the negative-log IC50 (pIC50) in test [1] was below 4.30. The inhibition in test [2] was found to be 2%.
`Cc1ccc(-n2nc(C(C)(C)C)cc2NC(=O)Nc2ccc(OCCN3CCOCC3)c3ccccc23)cc1` [DORAMAPIMOD] had a pIC50 in test [4] of 5.97.
Take `COc1ccc(-c2ccnc(N[C@H]3CO[C@H]4[C@@H]3OC[C@@H]4NC(=O)Nc3cccc(C(F)(F)F)c3)n2)cc1`: in test [1], the negative logarithm of the IC50 (pIC50) is 5.01.
Turning to `O=C(Nc1cccc(C(F)(F)F)c1)O[C@@H]1CO[C@H]2[C@@H]1OC[C@@H]2NC(=S)Nc1ccc(Cl)cc1`, the pIC50 in test [1] was below 4.30. Further, the inhibition in test [2] was 41%.
On the same counts, the results for `O=C(c1cccnc1)N1C[C@@H](F)[C@@H](OCc2nc3cc(C(F)(F)F)ccc3[nH]2)C1` are below 4.30 and 14%.
Taken in the same sequence, the figures for `COc1ccc2nc(CO[C@H]3CN(Cc4ccnc5ccccc45)C[C@H]3F)[nH]c2c1` were below 4.30 and 13%.
On the same counts, the results for `O=C(Nc1cccc2ccccc12)N[C@H]1CO[C@H]2[C@@H]1OC[C@H]2OC(=O)Nc1ccccc1` are below 4.30 and 21%.
With `O=C(Nc1cccc(C(F)(F)F)c1)N[C@H]1CO[C@H]2[C@@H]1OC[C@@H]2Nc1nccc(C2CCCC2)n1`, the negative logarithm of the IC50 (pIC50) in test [1] is 4.92.
For `O=C(c1ccncc1)N1C[C@@H](F)[C@@H](OCc2nc3ccc(F)cc3[nH]2)C1`, in test [1], the pIC50 was below 4.30. Further, the inhibition in test [2] came to 19%.
On the same counts, the results for `CC(=O)Nc1ccc(CN2C[C@@H](F)[C@@H](OCc3nc4cc(C)c(C)cc4[nH]3)C2)cc1` are below 4.30 and 2%.
Turning to `COc1ccc(-c2ccnc(N[C@H]3CO[C@H]4[C@@H]3OC[C@@H]4NC(=O)Nc3ccccc3)n2)cc1`, in test [1], the negative-log IC50 (pIC50) is 6.25. The result in test [3] was Active.
On to `Cn1cccc1C(=O)N1C[C@H](NC(=O)Nc2ccc(F)cc2F)C[C@@H]1C(=O)N[C@H](Cc1c[nH]c2ccccc12)C(N)=O`, for which the negative-log IC50 (pIC50) in test [1] was below 4.30. Further, the inhibition in test [2] was 6%.
`COc1ccccc1-c1ccnc(N[C@H]2CO[C@H]3[C@@H]2OC[C@@H]3NC(=O)Nc2cccc(C#N)c2)n1`: in test [1], the pIC50 was 5.22. Also, in test [3], the outcome was inactive.
With `Cn1sc(=O)n(Cc2ccccc2)c1=O`, the outcome in test [3] was Active.
Take `COc1ccccc1-c1ccnc(N[C@H]2CO[C@H]3[C@@H]2OC[C@@H]3NC(=O)Nc2cccc(C(F)(F)F)c2)n1`: the pIC50 in test [1] is 4.57.
In the case of `O=C(O)CCCNC(=O)c1cc(Oc2ccc(NC(=O)Nc3ccc(Cl)c(C(F)(F)F)c3)cc2)ccn1`, in test [4], the pIC50 is 6.81.
For the compound `O=C(Nc1ccccc1)N[C@H]1CO[C@H]2[C@@H]1OC[C@@H]2Nc1nccc(-c2cccs2)n1`, the negative-log IC50 (pIC50) in test [1] is 5.57.
`CN(C)c1ccc(-c2ccnc(N[C@H]3CO[C@H]4[C@@H]3OC[C@@H]4NC(=O)Nc3cccc(C(F)(F)F)c3)n2)cc1`: the pIC50 in test [1] is 5.25.
As to `N#Cc1cccc(NC(=O)N[C@H]2CO[C@H]3[C@@H]2OC[C@@H]3Nc2nccc(-c3cccc(F)c3)n2)c1`, the pIC50 in test [1] was 5.68. In test [3], the outcome was Active.
On the same counts, the results for `O=C(Nc1cccc(C(F)(F)F)c1)O[C@@H]1CO[C@H]2[C@@H]1OC[C@@H]2Nc1nccc(-c2ccc3c(c2)OCO3)n1` are 5.97 and “inactive”.
Take `O=C(Nc1cccc(C(F)(F)F)c1)N[C@H]1CO[C@H]2[C@@H]1OC[C@@H]2Nc1nccc(-c2cccc(F)c2)n1`: the negative logarithm of the IC50 (pIC50) in test [1] was 5.69. The result in test [3] was Active.
Regarding `CC(C)(C)c1ccnc(N[C@H]2CO[C@H]3[C@@H]2OC[C@@H]3NC(=O)Nc2cccc(C(F)(F)F)c2)n1`, in test [1], the negative logarithm of the IC50 (pIC50) is 4.85.
Turning to `Cn1c(CO[C@H]2CN(Cc3c[nH]c4ccccc34)C[C@H]2F)nc2ccccc21`, the pIC50 in test [1] is below 4.30. The inhibition in test [2] was found to be 14%.
As to `CSCC(=O)N1C[C@@H](NC(=O)Nc2cccc(SC)c2)C[C@H]1C(=O)N[C@H](Cc1c[nH]c2ccccc12)C(N)=O`, in test [1], the pIC50 was below 4.30. In addition, the inhibition in test [2] was 5%.
As for `COc1ccc(-c2ccnc(N[C@H]3CO[C@H]4[C@@H]3OC[C@@H]4NC(=O)Nc3cccc(C#N)c3)n2)cc1`, the pIC50 in test [1] was 7.06. Further, in test [3], the result was Active.
Turning to `O=C(Nc1cccc(C(F)(F)F)c1)N[C@H]1CO[C@H]2[C@@H]1OC[C@H]2OC(=O)Nc1cccc2ccccc12`, in test [1], the negative-log IC50 (pIC50) was below 4.30. Moreover, the inhibition in test [2] came out at 35%.
On the same counts, the results for `O=C(Nc1cccc(C(F)(F)F)c1)N[C@H]1CO[C@H]2[C@@H]1OC[C@@H]2n1nnnc1-c1cccc(CN2CCCC2)c1` are below 4.30 and 7%.
On the same counts, the results for `COC(=O)c1cccc(NC(=S)N[C@H]2CO[C@H]3[C@@H]2OC[C@H]3OC(=O)Nc2cccc(C(F)(F)F)c2)c1` are below 4.30 and 21%.
In the case of `O=C(Nc1cccc(C(F)(F)F)c1)N[C@H]1CO[C@H]2[C@@H]1OC[C@@H]2Nc1nccc(-c2ccco2)n1`, in test [1], the pIC50 was 5.53.
For `O=C(c1ccccc1)N1C[C@@H](F)[C@@H](OCc2nc3cc(C(F)(F)F)ccc3[nH]2)C1`, the pIC50 in test [1] was below 4.30. Also, the inhibition in test [2] is 7%.
For the compound `COc1ccc(-c2ccnc(N[C@H]3CO[C@H]4[C@@H]3OC[C@@H]4NC(=O)Nc3cc(OC)cc(OC)c3)n2)cc1`, the pIC50 in test [1] is 6.38. The result in test [3] was Active.
Take `O=C(Nc1cccc2ccccc12)O[C@@H]1CO[C@H]2[C@@H]1OC[C@@H]2NC(=S)Nc1ccc(Cl)cc1`: the pIC50 in test [1] was below 4.30. Besides, in test [2], the inhibition turned out to be 39%.
In test [4], `CNC(=O)c1cc(Oc2ccc(NC(=O)Nc3ccc(Cl)c(C(F)(F)F)c3)cc2)ccn1` [SORAFENIB] showed a pIC50 of 6.15.
For the compound `CC(C)=CC(=O)N1CC(NC(=O)Nc2ccc(F)cc2F)CC1C(=O)N[C@H](Cc1c[nH]c2ccccc12)C(N)=O` (some centres undefined), the pIC50 in test [1] is below 4.30. Further, the inhibition in test [2] is 5%.
In test [4], `CCOC(=O)Cc1ccc(-n2nc(C(C)(C)C)cc2NC(=O)Nc2ccc(OCCN3CCOCC3)c3ccccc23)cc1` had a negative-log IC50 (pIC50) of 5.74.
As to `COc1ccc(C(=O)N2C[C@@H](F)[C@@H](OCc3nc4cc(C(F)(F)F)ccc4[nH]3)C2)cc1`, the negative logarithm of the IC50 (pIC50) in test [1] was below 4.30. Besides, the inhibition in test [2] was found to be 33%.

These data come from ChEMBL document CHEMBL4732164, “Structure-Based Design of Potent Selective Nanomolar Type-II Inhibitors of Glycogen Synthase Kinase-3β” (J Med Chem, 2021).
